Source: ChEMBL document CHEMBL5036358, “The Flavonoid Baicalein Negatively Regulates Progesterone Target Genes in the Uterus in Vivo” (J Nat Prod, 2022)
Activity calls are given as the source filed them. The calls are words filed in the database; no cut-off is given here.

What was measured:
[1] = target: T1, Glucocorticoid receptor (Homo sapiens, UniProt P04150); assay: Competitive inhibition of glucocorticoid receptor (unknown origin) by fluorescence polarization based competition assay
T1 sequence (P04150 whole entry): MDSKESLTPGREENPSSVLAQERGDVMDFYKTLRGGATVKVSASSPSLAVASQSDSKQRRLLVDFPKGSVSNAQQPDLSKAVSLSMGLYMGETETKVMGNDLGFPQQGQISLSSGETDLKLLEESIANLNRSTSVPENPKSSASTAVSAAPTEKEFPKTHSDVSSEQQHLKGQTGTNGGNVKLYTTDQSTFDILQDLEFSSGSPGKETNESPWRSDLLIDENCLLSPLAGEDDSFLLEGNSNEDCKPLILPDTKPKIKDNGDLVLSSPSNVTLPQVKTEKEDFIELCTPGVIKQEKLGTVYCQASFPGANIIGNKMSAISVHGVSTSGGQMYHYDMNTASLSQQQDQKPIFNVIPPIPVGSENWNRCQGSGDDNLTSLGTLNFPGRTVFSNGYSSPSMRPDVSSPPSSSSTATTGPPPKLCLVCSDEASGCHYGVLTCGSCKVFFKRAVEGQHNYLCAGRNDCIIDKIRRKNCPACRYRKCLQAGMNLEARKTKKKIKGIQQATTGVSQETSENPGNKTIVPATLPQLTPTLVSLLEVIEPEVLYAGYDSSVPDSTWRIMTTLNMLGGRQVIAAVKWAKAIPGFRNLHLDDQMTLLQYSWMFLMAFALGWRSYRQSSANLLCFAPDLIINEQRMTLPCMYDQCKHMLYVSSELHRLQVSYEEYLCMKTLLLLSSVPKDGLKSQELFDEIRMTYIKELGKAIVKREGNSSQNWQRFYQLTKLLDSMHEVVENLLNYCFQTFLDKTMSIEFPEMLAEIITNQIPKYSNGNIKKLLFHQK

[2] = Toxicity in P4 induced CD-1 mouse assessed as effect on body weight at 25 mg/kg, ip for 7 days (Rvb= 30g); assay type: organism-based; settings: in vivo, 168 h, time 7 day
[3] = Toxicity in CD-1 mouse assessed as effect on body weight at 25 mg/kg, ip for 7 days (Rvb= 30g); assay type: organism-based; settings: in vivo, 168 h, time 7 day
[4] = test system: Mus musculus; assay: Effect on PR protein level in CD-1 mouse uterus at 25 mg/kg, ip for 7 days by immunohistochemical staining method; assay type: functional, organism-based; settings: time 7.0 day
In short: (§1)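 Ovariectomized CD-1 mice (n=5/group) were dosed ip for 7 days with 10% DMSO, 1 mg/kg P4, 25 mg/kg compound, 1 mg/kg P4 plus 25 mg/kg compound, or 1 mg/kg P4 plus 10 mg/kg RU486. Uterine sections (5 μm) were processed with citrate retrieval and overnight 4 °C primary antibodies: GR 1:100; PR, HAND2 and ZBTB16 1:200. Staining used biotinylated secondary, ABC and DAB, and was assessed qualitatively.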

[5] = Toxicity in CD-1 mouse assessed as effect on uterus weight at 25 mg/kg,ip for 7 days (Rvb= 0.033g); assay type: organism-based; settings: in vivo, 168 h, time 7 day
[6] = test system: Mus musculus; assay: Effect on P4 induced GR expression in CD-1 mouse uterine luminal epithelium at 25 mg/kg, ip for 7 days by immunohistochemical analysis; assay type: functional, organism-based; settings: Uterine lumen, time 7.0 day; in short: as §1
[7] = Toxicity in CD-1 mouse assessed as effect on liver weight at 25 mg/kg, ip for 7 days (Rvb= 1.3 g); assay type: organism-based; settings: in vivo, 168 h, time 7 day
[8] = test system: Mus musculus; assay: Effect on P4 induced PR protein level in CD-1 mouse uterus at 25 mg/kg, ip for 7 days by immunohistochemical staining method; assay type: functional, organism-based; settings: time 7.0 day; in short: as §1
[9] = test system: Mus musculus; assay: Effect on GR expression in CD-1 mouse uterine stroma at 25 mg/kg, ip for 7 days by immunohistochemical analysis; assay type: functional, organism-based; settings: time 7.0 day; in short: as §1
[10] = test system: Mus musculus; assay: Inhibition of PR induced ZBTB16 expression in CD-1 mouse uterus at 25 mg/kg,ip for 7 days by Immunohistochemical staining method; assay type: functional, organism-based; settings: time 7.0 day; in short: as §1
[11] = target: T2, Progesterone receptor (Homo sapiens, UniProt P06401); assay: Competitive inhibition of progesterone receptor (unknown origin) by fluorescence polarization based competition assay
T2 sequence (P06401 whole entry): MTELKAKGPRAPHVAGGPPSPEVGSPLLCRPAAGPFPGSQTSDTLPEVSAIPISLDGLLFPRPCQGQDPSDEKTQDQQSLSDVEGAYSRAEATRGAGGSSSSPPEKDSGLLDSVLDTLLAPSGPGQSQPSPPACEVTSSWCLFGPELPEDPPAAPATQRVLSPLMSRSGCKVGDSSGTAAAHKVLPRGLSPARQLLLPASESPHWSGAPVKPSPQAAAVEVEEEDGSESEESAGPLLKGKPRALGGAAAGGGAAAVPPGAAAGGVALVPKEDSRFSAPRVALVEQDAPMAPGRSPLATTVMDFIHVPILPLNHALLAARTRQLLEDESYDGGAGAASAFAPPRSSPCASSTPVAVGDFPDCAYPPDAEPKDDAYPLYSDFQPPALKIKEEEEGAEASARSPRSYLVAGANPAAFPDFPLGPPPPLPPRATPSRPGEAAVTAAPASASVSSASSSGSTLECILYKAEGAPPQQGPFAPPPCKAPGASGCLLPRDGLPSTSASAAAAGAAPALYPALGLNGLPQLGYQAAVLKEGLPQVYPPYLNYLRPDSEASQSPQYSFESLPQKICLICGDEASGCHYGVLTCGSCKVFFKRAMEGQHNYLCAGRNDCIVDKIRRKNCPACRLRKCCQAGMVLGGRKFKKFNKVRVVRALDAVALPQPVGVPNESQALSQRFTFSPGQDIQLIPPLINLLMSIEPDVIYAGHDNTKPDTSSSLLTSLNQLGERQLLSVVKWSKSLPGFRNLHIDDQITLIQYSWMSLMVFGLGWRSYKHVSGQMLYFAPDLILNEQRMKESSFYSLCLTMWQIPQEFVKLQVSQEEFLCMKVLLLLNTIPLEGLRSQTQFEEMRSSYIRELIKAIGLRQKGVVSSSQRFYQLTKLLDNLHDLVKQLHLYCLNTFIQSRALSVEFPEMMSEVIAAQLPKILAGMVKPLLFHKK

[12] = Toxicity in P4 induced CD-1 mouse assessed as effect on uterus weight at 25 mg/kg,ip for 7 days (Rvb= 0.033g); assay type: organism-based; settings: in vivo, 168 h, time 7 day
[13] = Toxicity in P4 induced CD-1 mouse assessed as effect on glucose level at 25 mg/kg, ip for 7 days (Rvb=231.6 mg/dL); assay type: organism-based; settings: in vivo, 168 h, time 7 day
[14] = Toxicity in CD-1 mouse assessed as effect on glucose level at 25 mg/kg, ip for 7 days (Rvb=231.6 mg/dL); assay type: organism-based; settings: in vivo, 168 h, time 7 day
[15] = test system: Mus musculus; assay: Upregulation of HAND2 expression in CD-1 mouse uterus at 25 mg/kg, ip for 7 days by immunohistochemical staining method; settings: time 7.0 day
[16] = test system: Mus musculus; assay: Upregulation of P4 induced HAND2 expression in CD-1 mouse uterus at 25 mg/kg, ip for 7 days by immunohistochemical staining method; assay type: functional, organism-based; settings: time 7.0 day, in the assay text read “Downregulation” for “Upregulation”; in short: as §1
[17] = test system: Mus musculus; assay: Effect on GR expression in CD-1 mouse uterine luminal epithelium at 25 mg/kg, ip for 7 days by immunohistochemical analysis; assay type: functional, organism-based; settings: Uterine lumen, time 7.0 day; in short: as §1
[18] = Toxicity in P4 induced CD-1 mouse assessed as effect on liver weight at 25 mg/kg, ip for 7 days (Rvb= 1.3 g); assay type: organism-based; settings: in vivo, 168 h, time 7 day
[19] = Toxicity in CD-1 mouse assessed as effect on MG weight at 25 mg/kg, ip for 7 days (Rvb= 0.22g); assay type: organism-based; settings: in vivo, 168 h, time 7 day
[20] = Antiproliferative activity against CD-1 mouse uterine epithelial cell at 25 mg/kg, ip for 7 days by immunohistochemistry method; assay type: functional; settings: time 7 day
In short: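 Ovariectomized CD-1 mice (n=5/group) received ip 10% DMSO vehicle, 1 mg/kg P4, 25 mg/kg compound, or P4 plus compound daily for 7 days. Formalin-fixed, paraffin 5 μm uterine sections underwent citrate antigen retrieval (100 °C, 30 min), then PCNA IHC (1:200, overnight 4 °C), ABC/DAB and hematoxylin counterstain. Read-out was the percentage of PCNA-positive luminal epithelial cells.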

[21] = Toxicity in P4 induced CD-1 mouse assessed as effect on MG weight at 25 mg/kg, ip for 7 days (Rvb= 0.22g); assay type: organism-based; settings: in vivo, 168 h, time 7 day
[22] = test system: Mus musculus; assay: Effect on P4 induced GR expression in CD-1 mouse uterine stroma at 25 mg/kg, ip for 7 days by immunohistochemical analysis; assay type: functional, organism-based; settings: time 7.0 day; in short: as §1
[23] = test system: Mus musculus; assay: Inhibition of ZBTB16 expression in CD-1 mouse uterus at 25 mg/kg, ip for 7 days by Immunohistochemical staining method; assay type: functional, organism-based; settings: time 7.0 day; in short: as §1
[24] = test system: Mus musculus; assay: Upregulation of P4 induced HAND2 expression in CD-1 mouse uterus at 10 mg/kg, ip for 7 days by immunohistochemical staining method; assay type: functional, organism-based; settings: time 7.0 day
[25] = Toxicity in P4 induced CD-1 mouse assessed as effect on liver weight at 10 mg/kg, ip for 7 days (Rvb= 1.3 g); assay type: organism-based; settings: in vivo, 168 h, time 7 day
[26] = Toxicity in P4 induced CD-1 mouse assessed as effect on MG weight at 10 mg/kg, ip for 7 days (Rvb= 0.22g); assay type: organism-based; settings: in vivo, 168 h, time 7 day
[27] = Toxicity in P4 induced CD-1 mouse assessed as effect on glucose level at 10 mg/kg, ip for 7 days (Rvb=231.6 mg/dL); assay type: organism-based; settings: in vivo, 168 h, time 7 day
[28] = Toxicity in P4 induced CD-1 mouse assessed as effect on uterus weight at 10 mg/kg,ip for 7 days (Rvb= 0.033g); assay type: organism-based; settings: in vivo, 168 h, time 7 day
[29] = test system: Mus musculus; assay: Effect on P4 induced GR expression in CD-1 mouse uterine stroma at 10 mg/kg, ip for 7 days by immunohistochemical analysis; assay type: functional, organism-based; settings: time 7.0 day; in short: as §1
[30] = test system: Mus musculus; assay: Effect on P4 induced PR protein level in CD-1 mouse uterus at 10 mg/kg, ip for 7 days by immunohistochemical staining method; assay type: functional, organism-based; settings: time 7.0 day
[31] = Toxicity in P4 induced CD-1 mouse assessed as effect on body weight at 10 mg/kg, ip for 7 days (Rvb= 30g); assay type: organism-based; settings: in vivo, 168 h, time 7 day
[32] = test system: Mus musculus; assay: Effect on P4 induced GR expression in CD-1 mouse uterine luminal epithelium at 10 mg/kg, ip for 7 days by immunohistochemical analysis; assay type: functional, organism-based; settings: Uterine lumen, time 7.0 day; in short: as §1
[33] = test system: Mus musculus; assay: Inhibition of ZBTB16 expression in CD-1 mouse uterus at 1 mg/kg, ip for 7 days by Immunohistochemical staining method; assay type: functional, organism-based; settings: time 7.0 day
In short: (§2)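 Ovariectomized CD-1 mice, 5 per group, dosed IP daily for 7 days: 10% DMSO vehicle, progesterone 1 mg/kg, baicalein 25 mg/kg, P4 1 mg/kg + baicalein 25 mg/kg, or P4 1 mg/kg + RU486 10 mg/kg. One uterine horn formalin-fixed, paraffin-embedded, cut at 5 μm. IHC: citrate antigen retrieval at 100 °C, primary antibody overnight at 4 °C, ABC/DAB, hematoxylin counterstain. For PCNA, the percentage of proliferating luminal epithelial cells was counted.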

[34] = test system: Mus musculus; assay: Effect on GR expression in CD-1 mouse uterine stromal at 1 mg/kg, ip for 7 days by immunohistochemical staining analysis; assay type: functional, organism-based; settings: Stroma, time 7.0 day; in short: as §2
[35] = Antiproliferative activity against CD-1 mouse uterine epithelial cell at 1 mg/kg, ip for 7 days by immunohistochemistry method; assay type: functional; settings: time 7 day; in short: as §2
[36] = test system: Mus musculus; assay: Effect on PR protein level in CD-1 mouse uterus at 1 mg/kg, ip for 7 days by immunohistochemical; assay type: functional, organism-based; settings: time 7.0 day; in short: as §2

O=c1cc(-c2ccccc2)oc2cc(O)c(O)c(O)c12 [BAICALEIN]
IC50 [1]: 19 µM | Activity [2]: 30 g | Activity [3]: 30 g | Activity [4]: inactive | Activity [5]: 0.026 g | Activity [6]: Active | Activity [7]: 1.4 g | Activity [8]: inactive | Activity [9]: inactive | inhibition [10]: Active | IC50 [11]: 15 µM | Activity [12]: 0.024 g | Activity [13]: 179.8 mg/dL | Activity [14]: 196.2 mg/dL | Activity [15]: inactive | Activity [16]: Active | Activity [17]: inactive | Activity [18]: 1.2 g | Activity [19]: 0.26 g | Activity [20]: 47% | Activity [21]: 0.23 g | Activity [22]: Active | inhibition [23]: inactive

CC#C[C@]1(O)CC[C@H]2[C@@H]3CCC4=CC(=O)CCC4=C3[C@@H](c3ccc(N(C)C)cc3)C[C@@]21C [MIFEPRISTONE]
Activity [24]: inactive | Activity [25]: 1.2 g | Activity [26]: 0.17 g | Activity [27]: 198.2 mg/dL | Activity [28]: 0.021 g | Activity [29]: Active | Activity [30]: inactive | Activity [31]: 29 g | Activity [32]: Active

CC(=O)[C@H]1CC[C@H]2[C@@H]3CCC4=CC(=O)CC[C@]4(C)[C@H]3CC[C@]12C [PROGESTERONE]
inhibition [33]: inactive | Activity [3]: 30 g | Activity [5]: 0.021 g | Activity [7]: 1.4 g | Activity [34]: Active | Activity [14]: 209.4 mg/dL | Activity [35]: 7% | Activity [36]: inactive | Activity [19]: 0.24 g
